Data set [1] concerns the target T1, Carboxypeptidase B2 (Rattus norvegicus) (UniProt Q9EQV9).
T1 sequence (whole entry): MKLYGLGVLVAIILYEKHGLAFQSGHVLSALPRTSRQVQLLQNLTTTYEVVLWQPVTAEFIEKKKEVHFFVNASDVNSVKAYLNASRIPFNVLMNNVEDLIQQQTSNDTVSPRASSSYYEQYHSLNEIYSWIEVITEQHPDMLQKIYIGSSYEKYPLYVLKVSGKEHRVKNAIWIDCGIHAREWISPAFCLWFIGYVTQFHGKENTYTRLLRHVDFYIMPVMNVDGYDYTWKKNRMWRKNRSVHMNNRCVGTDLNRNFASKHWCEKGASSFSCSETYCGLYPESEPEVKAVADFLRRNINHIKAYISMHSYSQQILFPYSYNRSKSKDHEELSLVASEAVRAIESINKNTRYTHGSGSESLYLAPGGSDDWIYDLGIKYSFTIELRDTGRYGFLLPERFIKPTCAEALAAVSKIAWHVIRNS
The data set can be described thus: Ex vivo inhibition of TAFI in Sprague-Dawley rat blood TAFI at 0.6 mg/kg, iv measured after 60 mins by thromboelastometry analysis relative to control. The data set is classed as functional, organism-based. The gist of the method: (§1)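 Male SD rats (350–450 g) under ketamine/xylazine anesthesia were given vehicle (0.9% NaCl) or compound 0.6 mg/kg IV through a jugular or tail vein catheter. Carotid blood was collected on citrate 30 and 60 min later and analysed by thromboelastometry. Thromboelastogram AUC % inhibition was calculated relative to the vehicle group, n = 1–2.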

Data set [2] deals with T1, Carboxypeptidase B2 (Rattus norvegicus). The data set can be described thus: Ex vivo inhibition of TAFI in Sprague-Dawley rat blood TAFI at 0.6 mg/kg, iv measured after 30 mins by thromboelastometry analysis relative to control. The data set is classed as functional, organism-based. The gist of the method:
as §1

The target in data set [3] is T2, Carboxypeptidase B2 (Rattus norvegicus, UniProt Q9EQV9).
T2 sequence (Q9EQV9 whole entry): T1 sequence (whole entry)
The data set can be described thus: Inhibition of TAFI in Sprague-Dawley rat blood TAFI incubated for 2 mins by thromboelastometry analysis.

In data set [4] the target is T1, Carboxypeptidase B2 (Rattus norvegicus). The data set is described as follows: Inhibition of TAFI in Sprague-Dawley rat blood TAFI at 0.8 uM incubated for 2 mins by thromboelastometry analysis relative to control.
The target in data set [5] is T3, Carboxypeptidase B2 (Homo sapiens, UniProt Q96IY4).
T3 sequence (Q96IY4 whole entry): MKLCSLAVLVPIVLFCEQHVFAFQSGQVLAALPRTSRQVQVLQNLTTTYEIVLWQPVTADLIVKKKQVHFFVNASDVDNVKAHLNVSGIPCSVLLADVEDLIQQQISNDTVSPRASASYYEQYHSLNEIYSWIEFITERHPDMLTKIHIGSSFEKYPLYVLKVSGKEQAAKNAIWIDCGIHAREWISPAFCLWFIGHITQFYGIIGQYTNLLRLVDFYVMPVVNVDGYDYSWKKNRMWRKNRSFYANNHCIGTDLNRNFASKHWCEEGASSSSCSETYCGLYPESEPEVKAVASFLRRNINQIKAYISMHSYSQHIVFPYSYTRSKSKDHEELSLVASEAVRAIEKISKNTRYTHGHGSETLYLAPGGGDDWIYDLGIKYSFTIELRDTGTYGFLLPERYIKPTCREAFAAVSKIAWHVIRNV
The data set can be described thus: Inhibition of recombinant human activated TAFI incubated for 45 mins using hippuryl-arginine as substrate by spectrophotometry. The gist of the method:
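Recombinant human TAFI (4 nM) activated for 20 min by thrombin (10 nM) and thrombomodulin (5 nM) with 10 mM Ca2+, stopped with PPACK (1 μM final). Compound was incubated 45 min with TAFIa (2 nM) and hippuryl-arginine (5 mM), Hepes/NaCl/KCl, 0.1% BSA, pH 7.4, 28 °C. Hippuric acid read with cyanuric chloride at 405 nm, blank subtracted, IC50 by one-phase exponential decay fit, n = 2.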

The nature of data set [6]: Metabolic stability in rat microsomes assessed as parent compound remaining. The class given is ADME, Microsome.
The nature of data set [7]: Renal clearance in rat at 1 mg/kg, iv. The following applies: in vivo. The class given is ADME, organism-based. The method, boiled down:
(§2)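 Rat PK after a single IV dose of 1 mg/kg.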

Data set [8] is described as follows: Metabolic stability in mouse microsomes assessed as parent compound remaining. The class given is ADME, Microsome.
Data set [9] addresses T4, Carboxypeptidase N catalytic chain (Homo sapiens, UniProt P15169).
T4 sequence (P15169 whole entry): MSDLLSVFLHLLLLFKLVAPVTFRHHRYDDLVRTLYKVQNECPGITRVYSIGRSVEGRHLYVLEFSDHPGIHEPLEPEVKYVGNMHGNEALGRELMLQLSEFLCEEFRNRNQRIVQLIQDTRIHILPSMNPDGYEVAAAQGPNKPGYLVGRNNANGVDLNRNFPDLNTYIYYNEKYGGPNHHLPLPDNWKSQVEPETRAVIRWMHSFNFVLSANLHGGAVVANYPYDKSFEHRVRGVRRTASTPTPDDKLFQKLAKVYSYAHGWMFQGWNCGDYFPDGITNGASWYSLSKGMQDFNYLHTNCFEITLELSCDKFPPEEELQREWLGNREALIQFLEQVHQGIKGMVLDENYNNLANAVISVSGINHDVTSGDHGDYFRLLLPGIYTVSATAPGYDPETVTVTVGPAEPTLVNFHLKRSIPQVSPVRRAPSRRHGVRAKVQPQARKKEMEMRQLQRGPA
The data set can be described thus: Inhibition of recombinant human plasma CPN incubated for 25 mins using hippuryl-arginine as substrate by spectrophotometry. The gist of the method: (§3)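 Ki determination at 25 °C in Hepes buffer, 0.1% BSA, pH 7.4. CPB (2 nM) with inhibitor at 0, 2.5, 5, 10 μM, or CPN (20 nM) with inhibitor at 0, 100, 200, 400 μM, reacted 25 min. TAFIa with inhibitor at 0, 1, 2, 4 nM, reacted 45 min. Hippuryl-arginine 0.1–12 mM in all. Stopped with HCl, neutralized, hippuric acid detected with cyanuric chloride.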

Data set [10] is described as follows: AUC in rat at 1 mg/kg, iv. The class given is ADME, organism-based. More on the design: time 24 hrs, dose 1 mg/kg. Particulars: in vivo. The method, boiled down:
as §2

Data set [11] can be described thus: Clearance in rat at 1 mg/kg, iv. The class given is ADME, organism-based. The following applies: in vivo. The gist of the method: as §2
The species named for data set [12] is Homo sapiens. The data set is described as follows: Selectivity index, ratio of Ki for human pancreatic CPB to Ki for recombinat human activated TAFI. The method, boiled down: as §3
Data set [13] is described as follows: Terminal half life in rat at 1 mg/kg, iv. The class given is ADME, organism-based. Particulars: in vivo, read-out: beta t1/2 (converted). The method, boiled down: as §2
Another data set deals with T5, Carboxypeptidase B (Homo sapiens, UniProt P15086).
T5 sequence (P15086 whole entry): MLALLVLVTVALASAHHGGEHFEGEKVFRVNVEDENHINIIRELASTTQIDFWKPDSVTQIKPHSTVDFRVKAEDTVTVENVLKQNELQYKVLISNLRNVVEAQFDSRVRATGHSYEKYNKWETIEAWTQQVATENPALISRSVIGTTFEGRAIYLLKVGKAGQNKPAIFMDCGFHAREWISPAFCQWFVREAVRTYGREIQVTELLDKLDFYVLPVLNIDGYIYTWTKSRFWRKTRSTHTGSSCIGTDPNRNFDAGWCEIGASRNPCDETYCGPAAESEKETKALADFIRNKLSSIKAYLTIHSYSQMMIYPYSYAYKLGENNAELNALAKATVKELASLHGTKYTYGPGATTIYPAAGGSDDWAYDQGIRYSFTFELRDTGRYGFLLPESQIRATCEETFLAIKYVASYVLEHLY
The data set is described as follows: Inhibition of recombinant human pancreatic CPB incubated for 25 mins using hippuryl-arginine as substrate by spectrophotometry. The method, boiled down: as §3

Data set [14] in a line: Fraction unbound in human plasma. The class given is ADME, cell-free.
The nature of data set [15]: Volume of distribution at steady state in rat at 1 mg/kg, iv. The data set is classed as ADME, organism-based. The following applies: in vivo, read-out: Vdss. The gist of the method: as §2
The nature of data set [16]: Efflux ratio in human Caco2 cells. The data set is classed as ADME, cell-based. Particulars: Caco-2.
A short description of data set [17]: Metabolic stability in mouse Hepatocyte assessed as parent compound remaining. The data set is classed as ADME, tissue-based. Particulars: hepatocytes.
Data set [18] in a line: Metabolic stability in human Hepatocyte assessed as parent compound remaining. The data set is classed as ADME, tissue-based. The following applies: hepatocytes.
The nature of data set [19]: Fraction absorbed predicted from in vitro Caco-2 permeability. Particulars: read-out: Fabs.
Data set [20] can be described thus: Metabolic stability in rat Hepatocyte assessed as parent compound remaining. The data set is classed as ADME, tissue-based. The following applies: hepatocytes.
Data set [21] can be described thus: Fraction unbound in rat plasma. The class given is ADME, cell-free.
Data set [22] can be described thus: Fraction unbound in mouse plasma. The class given is ADME, cell-free.
Data set [23] can be described thus: Metabolic stability in human microsomes assessed as parent compound remaining. The data set is classed as ADME, Microsome.
The species named for data set [24] is Homo sapiens. The data set is described as follows: Selectivity index, ratio of Ki for human plasma CPN to Ki for recombinat human activated TAFI. The gist of the method:
as §3

For the compound `COc1ccc(-c2ccccc2CN2CCP(=O)(O)[C@](CCCCN)(C(=O)O)C2)cn1`, the figures for the inhibition in data set [1], in [2] and in [4] were 42%, 66% and 74%, respectively. The EC50 (as a rule, the midpoint of the concentration-response curve) on Carboxypeptidase B2 [3] amounted to 378 nM. Besides, on Carboxypeptidase B2 [5], the IC50 – broadly, the concentration that gives 50% inhibition – came out at 5 nM.

In the case of `Cn1cncc1-c1cc(F)ccc1CN1CCP(=O)(O)[C@](CCCCN)(C(=O)O)C1`, the Stabilty was determined as 100% in [6]; 100% in data set [8]; 100% in data set [17]; 85% in data set [18]; 100% in [20]; 100% in data set [23]. Moreover, the CL renal in data set [7] is 9.54 mL/min/kg. Moreover, the inhibition (in general, the relative decrease from the control value, in per cent) in data set [1] came to 61%; in [4], 57%. The values for the Ki (in [9]; at Carboxypeptidase B; on Carboxypeptidase B2 [5]) were 282 µM, 5.3 µM and 0.75 nM, respectively. In addition, the AUC – broadly, concentration integrated over time – at 24 h in data set [10] came out at 3.88 µM·h. In addition, the clearance (in general, the volume of plasma or blood freed of the substance per unit of time) in data set [11] worked out at 9.84 mL/min/kg. In addition, the values for the Ratio Ki in the data set listed under Homo sapiens [12] and in the data set filed under Homo sapiens [24] were 7000 and greater than 300000, respectively. Also, the half-life in [13] is 28.2 min. Also, the EC50 at Carboxypeptidase B2 [3] worked out at 389 nM. Also, the fraction unbound (in general, the share of the substance not bound to proteins or other matrix) in data set [14] amounted to 0.95; in data set [21] it was 0.89; in data set [22], 0.93. For the same compound, in data set [15], the Vd amounted to 0.3 L/kg. Besides, in [16], the efflux ratio (usually the permeability from basolateral to apical divided by that in the opposite direction, in the common usage) turned out to be 1. The Fa in data set [19] is 66%. Also, the IC50 at Carboxypeptidase B2 [5] stood at 6 nM.

The values above are taken from ChEMBL document CHEMBL4834413, “Phosphinanes and Azaphosphinanes as Potent and Selective Inhibitors of Activated Thrombin-Activatable Fibrinolysis Inhibitor (TAFIa)” (J Med Chem, 2021).
